The assay deals with MDA-MB-231 (human breast cancer) cells. Briefly: MTT cell viability assay, MDA-MB-231. It is filed as cell-based. The note with it: MDA-MB-231, 72 h, read-out: Cell viability (%) ±SD. Summed up:
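MDA-MB-231 cells were grown as a monolayer in DMEM with 10% heat-inactivated FBS and 1% penicillin-streptomycin at 37 °C in humidified CO2, subcultured every third day with trypsin-EDTA, and used before passage 8. Cells were exposed 72 h to 10, 25 and 50 μM. Medium was removed, MTT added for 3 h at 37 °C, formazan dissolved in DMSO and read at 595 nm. Viability is relative to untreated control, triplicates, ±SD. IC50 comes from the viability-versus-concentration plot.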

Molecules are shown by their SMILES.

As to `CC(=O)OC[C@@H]1O[C@H](n2cc(Cn3ccc4nc(-c5ccc(C)cc5)cc(=O)n43)nn2)[C@@H](OC(C)=O)[C@H](OC(C)=O)[C@H]1OC(C)=O` (stereo in doubt) [Compound 22, (2S,3S,4R,5S,6S)-2-(Acetoxymethyl)-6-(4-((7-oxo-5-(p-tolyl)pyrazolo[1,5-a]pyrimidin-1(7H)-yl)methyl)-1H-1,2,3-triazol-1-yl)tetrahydro-2H-pyran-3,4,5-triyl triacetate], the viability (in general, a read-out of living cells in per cent, often relative to untreated cells) at 10 µM turned out to be 92.4 ± 5.38%; the viability at 25 µM stood at 87.5 ± 6.74%; the viability at 50 µM is 85.4 ± 4.16%.
`CC(=O)OC[C@@H]1O[C@H](n2cc(Cn3ccc4nc(-c5ccc(Br)cc5)cc(=O)n43)nn2)[C@@H](OC(C)=O)[C@H](OC(C)=O)[C@H]1OC(C)=O` (stereo in doubt) [Compound 24, (2S,3S,4R,5S,6S)-2-(Acetoxymethyl)-6-(4-((5-(4-bromophenyl)-7-oxopyrazolo[1,5-a]pyrimidin-1(7H)-yl)methyl)-1H-1,2,3-triazol-1-yl)tetrahydro-2H-pyran-3,4,5-triyl triacetate]: the viability at 10 µM came out at 100 ± 8.01%, the viability at 25 µM amounted to 100 ± 8.93% and the viability at 50 µM stood at 98.5 ± 2.89%.
Consider `CC(=O)OC[C@@H]1O[C@H](n2cc(Cn3ccc4nc(-c5ccc(Cl)cc5)cc(=O)n43)nn2)[C@@H](OC(C)=O)[C@H](OC(C)=O)[C@H]1OC(C)=O` (stereo in doubt) [Compound 25, (2S,3S,4R,5S,6S)-2-(Acetoxymethyl)-6-(4-((5-(4-chlorophenyl)-7-oxopyrazolo[1,5-a]pyrimidin-1(7H)-yl)methyl)-1H-1,2,3-triazol-1-yl)tetrahydro-2H-pyran-3,4,5-triyl triacetate], for which the viability at 10 µM came out at 98.6 ± 2.25%, the viability at 25 µM turned out to be 93.2 ± 1.96% and the viability at 50 µM is 86.2 ± 9.22%.
`CC(=O)OC[C@@H]1O[C@H](n2cc(Cn3ccc4nc(-c5ccc(C(F)(F)F)cc5)cc(=O)n43)nn2)[C@@H](OC(C)=O)[C@H](OC(C)=O)[C@H]1OC(C)=O` (stereo in doubt) [Compound 27, (2S,3S,4R,5S,6S)-2-(Acetoxymethyl)-6-(4-((7-oxo-5-(4-(trifluoromethyl)phenyl)pyrazolo[1,5-a]pyrimidin-1(7H)-yl)methyl)-1H-1,2,3-triazol-1-yl)tetrahydro-2H-pyran-3,4,5-triyl triacetate]: the viability at 10 µM was 93.2 ± 8.51%, the viability at 25 µM came to 89.8 ± 8.75% and the viability at 50 µM was found to be 74.8 ± 7.02%.
`CC(=O)OC[C@@H]1O[C@H](n2cc(Cn3ccc4nc(-c5ccc(C(C)C)cc5)cc(=O)n43)nn2)[C@@H](OC(C)=O)[C@H](OC(C)=O)[C@H]1OC(C)=O` (stereo in doubt) [Compound 28, (2S,3S,4R,5S,6S)-2-(Acetoxymethyl)-6-(4-((5-(4-isopropylphenyl)-7-oxopyrazolo[1,5-a]pyrimidin-1(7H)-yl)methyl)-1H-1,2,3-triazol-1-yl)tetrahydro-2H-pyran-3,4,5-triyl triacetate]: the viability at 10 µM turned out to be 102 ± 8.51%, the viability at 25 µM was 99.1 ± 3.51% and the viability at 50 µM is 69.5 ± 17.7%.
Consider `CC(=O)OC[C@@H]1O[C@H](n2cc(Cn3ccc4nc(-c5ccc6ccccc6c5)cc(=O)n43)nn2)[C@@H](OC(C)=O)[C@H](OC(C)=O)[C@H]1OC(C)=O` (stereo in doubt) [Compound 29, (2S,3S,4R,5S,6S)-2-(Acetoxymethyl)-6-(4-((5-(naphthalen-2-yl)-7-oxopyrazolo[1,5-a]pyrimidin-1(7H)-yl)methyl)-1H-1,2,3-triazol-1-yl)tetrahydro-2H-pyran-3,4,5-triyl triacetate], for which the viability at 10 µM turned out to be 89.1 ± 4.09%, the viability at 25 µM was found to be 81.5 ± 2.58% and the viability at 50 µM is 88.4 ± 7.36%.
With `CC(=O)OC[C@@H]1O[C@H](n2cc(Cn3ccc4nc(-c5ccc(C)cc5)cc(=O)n43)nn2)[C@@H](OC(C)=O)[C@H](OC(C)=O)[C@@H]1OC(C)=O` (stereo in doubt) [Compound 31, (2S,3R,4R,5S,6S)-2-(Acetoxymethyl)-6-(4-((7-oxo-5-(p-tolyl)pyrazolo[1,5-a]pyrimidin-1(7H)-yl)methyl)-1H-1,2,3-triazol-1-yl)tetrahydro-2H-pyran-3,4,5-triyl triacetate], the viability at 10 µM came out at 81.7 ± 8.36%, the viability at 25 µM was 88.5 ± 6.73% and the viability at 50 µM amounted to 78.8 ± 10.4%.
The corresponding values for `COc1ccc(-c2cc(=O)n3c(ccn3Cc3cn([C@H]4O[C@@H](COC(C)=O)[C@@H](OC(C)=O)[C@@H](OC(C)=O)[C@@H]4OC(C)=O)nn3)n2)cc1` (stereo in doubt) [Compound 32, (2S,3R,4R,5S,6S)-2-(Acetoxymethyl)-6-(4-((5-(4-methoxyphenyl)-7-oxopyrazolo[1,5-a]pyrimidin-1(7H)-yl)methyl)-1H-1,2,3-triazol-1-yl)tetrahydro-2H-pyran-3,4,5-triyl triacetate] are 92.5 ± 9.39%, 86.2 ± 8.63% and 72.5 ± 6.24%.
The matching figures for `CC(=O)OC[C@@H]1O[C@H](n2cc(Cn3ccc4nc(-c5ccc(Cl)cc5)cc(=O)n43)nn2)[C@@H](OC(C)=O)[C@H](OC(C)=O)[C@@H]1OC(C)=O` (stereo in doubt) [Compound 34, (2S,3R,4R,5S,6S)-2-(Acetoxymethyl)-6-(4-((5-(4-chlorophenyl)-7-oxopyrazolo[1,5-a]pyrimidin-1(7H)-yl)methyl)-1H-1,2,3-triazol-1-yl)tetrahydro-2H-pyran-3,4,5-triyl triacetate]: 78.5 ± 2.43%, 76.8 ± 2.43% and 73 ± 2.62%.
`CC(=O)OC[C@@H]1O[C@H](n2cc(Cn3ccc4nc(-c5ccc(F)cc5)cc(=O)n43)nn2)[C@@H](OC(C)=O)[C@H](OC(C)=O)[C@@H]1OC(C)=O` (stereo in doubt) [Compound 35, (2S,3R,4R,5S,6S)-2-(Acetoxymethyl)-6-(4-((5-(4-fluorophenyl)-7-oxopyrazolo[1,5-a]pyrimidin-1(7H)-yl)methyl)-1H-1,2,3-triazol-1-yl)tetrahydro-2H-pyran-3,4,5-triyl triacetate]: the viability at 10 µM came to 82.4 ± 9.97%, the viability at 25 µM was found to be 78.6 ± 10.1% and the viability at 50 µM stood at 75.3 ± 6.17%.
`CC(=O)OC[C@@H]1O[C@H](n2cc(Cn3ccc4nc(-c5ccc(C(C)C)cc5)cc(=O)n43)nn2)[C@@H](OC(C)=O)[C@H](OC(C)=O)[C@@H]1OC(C)=O` (stereo in doubt) [Compound 37, (2S,3R,4R,5S,6S)-2-(Acetoxymethyl)-6-(4-((5-(4-isopropylphenyl)-7-oxopyrazolo[1,5-a]pyrimidin-1(7H)-yl)methyl)-1H-1,2,3-triazol-1-yl)tetrahydro-2H-pyran-3,4,5-triyl triacetate]: the viability at 10 µM came out at 85.2 ± 3.5%, the viability at 25 µM was found to be 80.5 ± 8.96% and the viability at 50 µM came to 78.7 ± 2.56%.
The matching figures for `CC(=O)OC[C@@H]1O[C@H](n2cc(Cn3ccc4nc(-c5ccc6ccccc6c5)cc(=O)n43)nn2)[C@@H](OC(C)=O)[C@H](OC(C)=O)[C@@H]1OC(C)=O` (stereo in doubt) [Compound 38, (2S,3R,4R,5S,6S)-2-(Acetoxymethyl)-6-(4-((5-(naphthalen-2-yl)-7-oxopyrazolo[1,5-a]pyrimidin-1(7H)-yl)methyl)-1H-1,2,3-triazol-1-yl)tetrahydro-2H-pyran-3,4,5-triyl triacetate]: 92 ± 8.31%, 89.6 ± 9.91% and 67.7 ± 10.8%.
The corresponding values for `CC(=O)OC[C@@H]1O[C@H](n2cc(Cn3ccc4nc(-c5ccc6c(c5)OCO6)cc(=O)n43)nn2)[C@@H](OC(C)=O)[C@H](OC(C)=O)[C@@H]1OC(C)=O` (stereo in doubt) [Compound 39, (2S,3R,4R,5S,6S)-2-(Acetoxymethyl)-6-(4-((5-(benzo[d][1,3]dioxol-5-yl)-7-oxopyrazolo[1,5-a]pyrimidin-1(7H)-yl)methyl)-1H-1,2,3-triazol-1-yl)tetrahydro-2H-pyran-3,4,5-triyl triacetate] are 101 ± 9.67%, 98.25 ± 0.34% and 97.5 ± 1.88%.
Regarding `CC(=O)OC[C@H]1O[C@H](n2cc(Cn3ccc4nc(-c5ccc(C)cc5)cc(=O)n43)nn2)[C@@H](OC(C)=O)[C@@H](OC(C)=O)[C@@H]1OC(C)=O` [Compound 40, (2R,3R,4S,5S,6S)-2-(Acetoxymethyl)-6-(4-((7-oxo-5-(p-tolyl)pyrazolo[1,5-a]pyrimidin-1(7H)-yl)methyl)-1H-1,2,3-triazol-1-yl)tetrahydro-2H-pyran-3,4,5-triyl triacetate], the viability at 10 µM stood at 99 ± 7.7%, the viability at 25 µM is 92.8 ± 7.09% and the viability at 50 µM was found to be 91.7 ± 9.12%.
Take `CC(=O)OC[C@H]1O[C@H](n2cc(Cn3ccc4nc(-c5ccc(Br)cc5)cc(=O)n43)nn2)[C@@H](OC(C)=O)[C@@H](OC(C)=O)[C@@H]1OC(C)=O` [Compound 42, (2R,3R,4S,5S,6S)-2-(Acetoxymethyl)-6-(4-((5-(4-bromophenyl)-7-oxopyrazolo[1,5-a]pyrimidin-1(7H)-yl)methyl)-1H-1,2,3-triazol-1-yl)tetrahydro-2H-pyran-3,4,5-triyl triacetate]: the viability at 10 µM was 81.3 ± 7.65%, the viability at 25 µM turned out to be 78.5 ± 6.58% and the viability at 50 µM is 75.5 ± 8.45%.
On to `CC(=O)OC[C@H]1O[C@H](n2cc(Cn3ccc4nc(-c5ccc(Cl)cc5)cc(=O)n43)nn2)[C@@H](OC(C)=O)[C@@H](OC(C)=O)[C@@H]1OC(C)=O` [Compound 43, (2R,3R,4S,5S,6S)-2-(Acetoxymethyl)-6-(4-((5-(4-chlorophenyl)-7-oxopyrazolo[1,5-a]pyrimidin-1(7H)-yl)methyl)-1H-1,2,3-triazol-1-yl)tetrahydro-2H-pyran-3,4,5-triyl triacetate], for which the viability at 10 µM came to 99.5 ± 10.2%, the viability at 25 µM turned out to be 95.2 ± 10.6% and the viability at 50 µM turned out to be 71.4 ± 10.5%.

Source of the values: article PMC10762718 (RSC Advances, 2024).
